The record followed here is PMC6633905 (Molecular pharmaceutics, 2018).

One assay concerns the target human IP receptors (Homo sapiens, UniProt P43119). The experiment in a line: cAMP TR-FRET counter screen in C6-glioma cells, IP. The format is cell-based. The following applies: read-out: IP KB; Schild KB; C6-glioma cells overexpressing IP; agonist iloprost. The method in brief: (§1)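 Rat C6 glioma cells stably expressing the human receptor, seeded 4,000/well overnight; 0.5 h in HBSS with 20 μM rolipram at room temperature; test compound for 10 or 50 min, then rising agonist concentrations for 40 min. Lysis, cAMP-d2/anti-cAMP-Cryptate TR-FRET (F665/F590).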
A general note: In TR-FRET formats the signal depends on donor and acceptor labels being close together.

The target of a further assay is T1, human DP1 receptors (Homo sapiens, UniProt Q13258).
T1 sequence (Q13258 1-359): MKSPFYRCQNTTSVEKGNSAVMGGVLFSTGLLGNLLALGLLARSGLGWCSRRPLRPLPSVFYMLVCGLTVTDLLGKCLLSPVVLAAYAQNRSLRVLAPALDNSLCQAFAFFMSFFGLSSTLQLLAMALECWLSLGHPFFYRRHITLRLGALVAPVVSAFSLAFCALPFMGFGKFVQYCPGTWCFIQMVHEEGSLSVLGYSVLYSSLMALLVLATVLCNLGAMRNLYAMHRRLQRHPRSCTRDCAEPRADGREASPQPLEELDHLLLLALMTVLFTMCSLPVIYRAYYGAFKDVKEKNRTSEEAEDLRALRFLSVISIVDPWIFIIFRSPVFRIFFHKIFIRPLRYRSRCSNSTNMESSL
The experiment in a line: cAMP TR-FRET counter screen in C6-glioma cells, DP1. The format is cell-based. Conditions: read-out: DP1 KB; Schild KB; C6-glioma cells overexpressing DP1; agonist BW245C. In short, it runs like this: as §1

Sequence of human IP receptors (P43119 whole entry): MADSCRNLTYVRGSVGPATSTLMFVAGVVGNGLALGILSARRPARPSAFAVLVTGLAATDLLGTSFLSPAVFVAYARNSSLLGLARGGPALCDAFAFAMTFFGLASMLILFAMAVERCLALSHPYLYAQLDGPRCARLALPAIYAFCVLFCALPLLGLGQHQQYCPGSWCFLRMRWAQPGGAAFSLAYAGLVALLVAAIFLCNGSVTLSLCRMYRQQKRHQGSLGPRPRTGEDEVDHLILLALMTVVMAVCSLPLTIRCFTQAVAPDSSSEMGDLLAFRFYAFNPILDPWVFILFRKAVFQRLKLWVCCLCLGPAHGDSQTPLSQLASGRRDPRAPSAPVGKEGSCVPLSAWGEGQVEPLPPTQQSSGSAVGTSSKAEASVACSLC

With `COc1ccc2cc(OCC3(C(=O)O)CN(C(=O)c4ccc(F)cc4)C3)ccc2c1` [PF-04418948], the Kb at human IP receptors turned out to be 1.7 µM; at human DP1 receptors it was 48.3 µM.
